Test results from ChEMBL document CHEMBL1143078, “Synthesis and anti-Helicobacter pylori activity of 5-(nitroaryl)-1,3,4-thiadiazoles with certain sulfur containing alkyl side chain” (Bioorg Med Chem Lett, 2008).
Converted amounts (≈) assume the structure as drawn.

Key:
[1] = tested on: Helicobacter pylori; assay: Antibacterial activity against Helicobacter pylori isolate assessed as inhibition zone diameter at 0.5 ug/disk after 3-5 days by paper disk diffusion assay; type: functional
Outline: (§1)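 Filter-paper disk diffusion (6 mm disks), with the compound applied in 40 µL methanol and dried. Disks placed on Mueller–Hinton agar with 7% defibrinated horse blood, inoculated with 48 h H. pylori clinical-isolate suspension at 2 McFarland (10^7-10^8 CFU/mL). Incubated 3–5 days at 37 °C microaerophilically (5% O2, 15% CO2, 80% N2). Mean inhibition-zone diameter (mm) from triplicates.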

[2] = tested on: Helicobacter pylori; assay: Antibacterial activity against Helicobacter pylori isolate assessed as inhibition zone diameter at 2 ug/disk after 3-5 days by paper disk diffusion assay; type: functional; outline: as §1
[3] = tested on: Helicobacter pylori; assay: Antibacterial activity against Helicobacter pylori isolate assessed as inhibition zone diameter at 32 ug/disk after 3-5 days by paper disk diffusion assay; type: functional; outline: as §1
[4] = tested on: Escherichia coli; assay: Antibacterial activity against Escherichia coli ATCC 8739 after 18 hrs by serial dilution method; type: functional; conditions: ATCC 8739, 18 h
Outline: (§2)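 Agar dilution MIC. Compound stock diluted with water, then serially doubled in melted Mueller–Hinton agar to 64, 32, 16 and 8 µg/mL. Plates inoculated with 1-5 × 10^4 CFU and incubated 18 h at 37 °C. MIC is the lowest concentration giving no visible growth.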

[5] = tested on: Helicobacter pylori; assay: Antibacterial activity against Helicobacter pylori isolate assessed as inhibition zone diameter at 1 ug/disk after 3-5 days by paper disk diffusion assay; type: functional; outline: as §1
[6] = tested on: Nannizzia gypsea; assay: Antifungal activity against Microsporum gypseum PTCC 5070 after […] by agar dilution method; type: functional
Outline: (§3)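 Agar dilution on Sabouraud dextrose agar. Compound stocks in DMSO. Inocula about 10^5 CFU/mL from log-phase broth cultures. Plates run in triplicate at 30 °C: about 24–48 h for yeasts, about 72 h for moulds, about 168 h for dermatophytes. MIC is the lowest concentration with no visible growth on the plate.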

[7] = Cytotoxicity against mouse NIH/3T3 cells after 72 hrs by MTT assay; type: cell-based; conditions: NIH3T3, 72 h
Outline: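 NIH/3T3 mouse fibroblasts in exponential phase trypsinized and seeded at 5×10^4 cells/mL, then given serially diluted compound in triplicate and incubated 72 h. MTT (5 mg/mL solution) added for 1 h, formazan dissolved in DMSO, absorbance read at 492 nm. IC50 calculated from dose-response curves versus untreated controls, as mean ± SD of triplicates.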

[8] = tested on: Saccharomyces cerevisiae; assay: Antifungal activity against Saccharomyces cerevisiae PTCC 5177 after 72 hrs by agar dilution method; type: functional
[9] = tested on: Staphylococcus aureus; assay: Antibacterial activity against Staphylococcus aureus ATCC 6538P after 18 hrs by serial dilution method; type: functional; outline: as §2
[10] = tested on: Helicobacter pylori; assay: Antibacterial activity against metronidazole-sensitive Helicobacter pylori assessed as inhibition zone diameter at 16 ug/disk after 3-5 days by paper disk diffusion assay; type: functional
Outline: (§4)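 Filter paper disks (6 mm) loaded with compound in 40 μL methanol, dried, placed on Mueller–Hinton agar with 7% defibrinated horse blood pre-inoculated with H. pylori suspension (2 McFarland, 10⁷-10⁸ CFU/mL; 48 h cultures checked for coccoid forms); incubated microaerophilically (5% O2, 15% CO2, 80% N2) at 37 °C for 3–5 days; mean inhibition zone diameter (mm) of triplicates.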

[11] = tested on: Helicobacter pylori; assay: Antibacterial activity against Helicobacter pylori isolate assessed as inhibition zone diameter at 8 ug/disk after 3-5 days by paper disk diffusion assay; type: functional; outline: as §1
[12] = tested on: Helicobacter pylori; assay: Antibacterial activity against metronidazole-sensitive Helicobacter pylori assessed as inhibition zone diameter at 32 ug/disk after 3-5 days by paper disk diffusion assay; type: functional; outline: as §1
[13] = tested on: Helicobacter pylori; assay: Antibacterial activity against Helicobacter pylori isolate assessed as inhibition zone diameter at 4 ug/disk after 3-5 days by paper disk diffusion assay; type: functional; outline: as §1
[14] = tested on: Staphylococcus epidermidis; assay: Antibacterial activity against Staphylococcus epidermidis ATCC 12228 after 18 hrs by serial dilution method; type: functional; conditions: ATCC 12228, 18 h; outline: as §2
[15] = tested on: Klebsiella pneumoniae; assay: Antibacterial activity against Klebsiella pneumoniae ATCC 10031 after 18 hrs by serial dilution method; type: functional; conditions: ATCC 10031, 18 h; outline: as §2
[16] = tested on: Helicobacter pylori; assay: Antibacterial activity against metronidazole-sensitive Helicobacter pylori assessed as inhibition zone diameter at 8 ug/disk after 3-5 days by paper disk diffusion assay; type: functional; outline: as §1
[17] = tested on: Candida albicans; assay: Antifungal activity against Candida albicans PTCC 5027 after 72 hrs by agar dilution method; type: functional
[18] = tested on: Helicobacter pylori; assay: Antibacterial activity against Helicobacter pylori isolate assessed as inhibition zone diameter at 16 ug/disk after 3-5 days by paper disk diffusion assay; type: functional; outline: as §1
[19] = tested on: Aspergillus niger; assay: Antifungal activity against Aspergillus niger PTCC 5012 after 72 hrs by agar dilution method; type: functional; outline: as §3
[20] = tested on: Helicobacter pylori; assay: Antibacterial activity against metronidazole-resistant Helicobacter pylori assessed as inhibition zone diameter at 32 ug/disk after 3-5 days by paper disk diffusion assay; type: functional; outline: as §4
[21] = tested on: Helicobacter pylori; assay: Antibacterial activity against metronidazole-resistant Helicobacter pylori assessed as inhibition zone diameter at 8 ug/disk after 3-5 days by paper disk diffusion assay; type: functional; outline: as §4
[22] = tested on: Helicobacter pylori; assay: Antibacterial activity against metronidazole-resistant Helicobacter pylori assessed as inhibition zone diameter at 16 ug/disk after 3-5 days by paper disk diffusion assay; type: functional; outline: as §4

SMILES	Activity [1]	Activity [2]	Activity [3]	MIC [4]	Activity [5]	MIC [6]	IC50 [7]	MIC [8]	MIC [9]	Activity [10]	Activity [11]	Activity [12]	Activity [13]	MIC [14]	MIC [15]	Activity [16]	MIC [17]	Activity [18]	MIC [19]	Activity [20]	other results
CCSCCSc1nnc(-c2ccc([N+](=O)[O-])s2)s1	16.8 mm	28.9 mm	47.2 mm	> 32 µg/mL	22.9 mm	> 32 µg/mL	4.5 µg/mL (≈ 13.5 µM)	> 32 µg/mL	> 32 µg/mL	50 mm	44.4 mm	50 mm	37.1 mm	32 µg/mL (≈ 96 µM)	> 32 µg/mL	50 mm	> 32 µg/mL	47 mm	> 32 µg/mL	–	–
CCS(=O)(=O)CCSc1nnc(-c2cccc([N+](=O)[O-])c2)s1	–	–	–	> 32 µg/mL	–	> 32 µg/mL	–	> 32 µg/mL	> 32 µg/mL	6 mm	–	26 mm	–	32 µg/mL (≈ 89 µM)	> 32 µg/mL	6 mm	> 32 µg/mL	–	> 32 µg/mL	25 mm	–
CCS(=O)(=O)CCSc1nnc(-c2ccc([N+](=O)[O-])cc2)s1	–	–	–	> 32 µg/mL	–	> 32 µg/mL	–	> 32 µg/mL	> 32 µg/mL	24 mm	–	30 mm	–	32 µg/mL (≈ 89 µM)	> 32 µg/mL	19 mm	> 32 µg/mL	–	> 32 µg/mL	27 mm	–
CCS(=O)(=O)CCSc1nnc(-c2ncc([N+](=O)[O-])n2C)s1	8.5 mm	16.5 mm	40.7 mm	> 32 µg/mL	11.9 mm	> 32 µg/mL	100 µg/mL (≈ 275 µM)	> 32 µg/mL	> 32 µg/mL	40 mm	29.7 mm	47 mm	23.4 mm	32 µg/mL (≈ 88 µM)	> 32 µg/mL	35 mm	> 32 µg/mL	35.8 mm	> 32 µg/mL	–	Activity [21]: 36 mm
CCSCCSc1nnc(-c2cccc([N+](=O)[O-])c2)s1	–	–	–	> 32 µg/mL	–	> 32 µg/mL	–	> 32 µg/mL	> 32 µg/mL	6 mm	–	9 mm	–	32 µg/mL (≈ 97.7 µM)	> 32 µg/mL	6 mm	> 32 µg/mL	–	> 32 µg/mL	–	–
CCSCCSc1nnc(-c2ccc([N+](=O)[O-])cc2)s1	–	–	–	> 32 µg/mL	–	> 32 µg/mL	–	> 32 µg/mL	> 32 µg/mL	16 mm	–	20 mm	–	32 µg/mL (≈ 97.7 µM)	> 32 µg/mL	6 mm	> 32 µg/mL	–	> 32 µg/mL	–	–
CCSCCSc1nnc(-c2ncc([N+](=O)[O-])n2C)s1	12.2 mm	19.5 mm	42.6 mm	> 32 µg/mL	15 mm	> 32 µg/mL	61.5 µg/mL (≈ 186 µM)	> 32 µg/mL	> 32 µg/mL	37 mm	31.7 mm	48 mm	25.4 mm	32 µg/mL (≈ 96.5 µM)	> 32 µg/mL	32 mm	> 32 µg/mL	36.5 mm	> 32 µg/mL	59 mm	Activity [22]: 47 mm; Activity [21]: 35 mm
CCS(=O)(=O)CCSc1nnc(-c2ccc([N+](=O)[O-])o2)s1	6.6 mm	18.3 mm	36.5 mm	> 32 µg/mL	12.6 mm	> 32 µg/mL	4.2 µg/mL (≈ 12 µM)	> 32 µg/mL	> 32 µg/mL	43 mm	29.1 mm	46 mm	23.5 mm	32 µg/mL (≈ 91.6 µM)	> 32 µg/mL	37 mm	> 32 µg/mL	33.1 mm	> 32 µg/mL	41 mm	Activity [22]: 34 mm; Activity [21]: 29 mm
CCSCCSc1nnc(-c2ccc([N+](=O)[O-])o2)s1	6 mm	16.4 mm	34.9 mm	> 32 µg/mL	11.1 mm	> 32 µg/mL	5 µg/mL (≈ 15.8 µM)	> 32 µg/mL	> 32 µg/mL	31 mm	28.3 mm	42 mm	21.5 mm	32 µg/mL (≈ 101 µM)	> 32 µg/mL	22 mm	> 32 µg/mL	30.7 mm	> 32 µg/mL	28 mm	Activity [22]: 21 mm; Activity [21]: 16 mm
CCS(=O)(=O)CCSc1nnc(-c2ccc([N+](=O)[O-])s2)s1	18.2 mm	31.9 mm	47.6 mm	> 32 µg/mL	24.9 mm	> 32 µg/mL	11.6 µg/mL (≈ 31.7 µM)	> 32 µg/mL	> 32 µg/mL	>50 mm	44.2 mm	>50 mm	37.5 mm	32 µg/mL (≈ 87.6 µM)	> 32 µg/mL	>50 mm	> 32 µg/mL	46.7 mm	> 32 µg/mL	–	–
CCSCCSc1nnc(-c2ccccc2[N+](=O)[O-])s1	–	–	–	> 32 µg/mL	–	> 32 µg/mL	–	> 32 µg/mL	> 32 µg/mL	6 mm	–	6 mm	–	32 µg/mL (≈ 97.7 µM)	> 32 µg/mL	6 mm	> 32 µg/mL	–	> 32 µg/mL	–	–
CCS(=O)(=O)CCSc1nnc(-c2ccccc2[N+](=O)[O-])s1	–	–	–	> 32 µg/mL	–	> 32 µg/mL	–	> 32 µg/mL	> 32 µg/mL	9 mm	–	15 mm	–	32 µg/mL (≈ 89 µM)	> 32 µg/mL	6 mm	> 32 µg/mL	–	> 32 µg/mL	13 mm	–
CC1(C)S[C@@H]2[C@H](NC(=O)[C@H](N)c3ccc(O)cc3)C(=O)N2[C@H]1C(=O)O [AMOXICILLIN]	–	–	–	–	24.5 mm	–	–	–	–	–	–	–	–	–	–	–	–	–	–	–	–
Cc1ncc([N+](=O)[O-])n1CCO [METRONIDAZOLE]	6 mm	7.5 mm	20.7 mm	–	6 mm	–	–	–	–	23 mm	16.3 mm	27 mm	8.75 mm	–	–	18 mm	–	18.4 mm	–	14 mm	Activity [22]: 12 mm; Activity [21]: 11 mm
